# Results from different studies.
# Protocols differ between the studies behind these lines.
# MAP3K10: Mitogen-activated protein kinase kinase kinase 10 (MAP3K10, Homo sapiens, UniProt Q02779)
# LCK: Tyrosine-protein kinase Lck (LCK, Homo sapiens, UniProt P06239)
# PIP4K2C: Phosphatidylinositol 5-phosphate 4-kinase type-2 gamma (PIP4K2C, Homo sapiens, UniProt Q8TBX8)
target,assay,setting,measurement,value,Compound
MAP3K10,"enzyme activity, inhibitor",0.1 µM,inhibition,-11.7%,Cc1cc(O)c(-c2ccc([C@@H](C)CN(C)C)cc2)c2c1[nH]c(=O)c1sccc12
"Serine/threonine-protein kinase 38 (STK38, Homo sapiens, UniProt Q15208)",binding,1 µM,remaining binding,104%,COc1ccc2oc(-c3ccc4nc(N)oc4c3)c/c(=N\c3ccccc3NC(=O)CCN)c2c1
LCK,"enzyme activity, inhibitor",1 µM,remaining activity,41%,CS(=O)(=NC#N)c1ccccc1Nc1nc(Nc2ccnc(CO)c2)ncc1Cl (stereo not shown)
MAP3K10,"enzyme activity, inhibitor",0.2 µM,inhibition,54.5%,C#Cc1cc(-c2cc(Nc3nc(N[C@@H](C)c4ccc(F)cn4)ncc3Cl)n[nH]2)ccc1C=O
"Electrogenic aspartate/glutamate antiporter SLC25A13, mitochondrial (SLC25A13, Homo sapiens, UniProt Q9UJS0)","thermal stability, DSF",1 mM,ΔTm,~3 °C,N[C@@H](CC(=O)O)C(=O)O
"Ectonucleotide pyrophosphatase/phosphodiesterase family member 1 (ENPP1, Homo sapiens, UniProt P22413)","binding, SPR",,residence time,8.73 min,COc1cccc2c(N3CCC(CCP(=O)(O)O)CC3)ncnc12
PIP4K2C,"binding, competition with immobilised ligand",0.5 µM,inhibition,97.5%,CCCCC(=O)Nc1ccc(-c2ccc3ncn(CCF)c(=O)c3c2)cn1
"Aldo-keto reductase family 1 member B1 (AKR1B1, Homo sapiens, UniProt P15121)","enzyme activity, inhibitor",,IC20,1.65 µg/mL,COc1cc(/C=N/NC(=S)NN=Cc2ccc([N+](=O)[O-])o2)ccc1Oc1ccnc2cc(Cl)ccc12
PIP4K2C,"binding, competition with immobilised ligand",0.5 µM,inhibition,99.5%,CCCC(=O)Nc1ccc(-c2ccc3ncn(CCC)c(=O)c3c2)cn1
LCK,"enzyme activity, inhibitor",1 µM,remaining activity,1.89%,CNC(=O)c1ccccc1Nc1nc(Nc2ccc(CO)cc2)ncc1Cl
"Dual specificity mitogen-activated protein kinase kinase 4 (MAP2K4, Homo sapiens, UniProt P45985)","binding, competition with immobilised ligand",0.5 µM,remaining binding,100%,CCCCC(=O)Nc1ccc(-c2ccc3ncn(CCC)c(=O)c3c2)cn1
LCK,"enzyme activity, inhibitor",1 µM,remaining activity,14.6%,C#Cc1cnc(Nc2ccnc(CO)c2)nc1Nc1ccccc1S(C)(=O)=NC#N (stereo not shown)
"Proto-oncogene tyrosine-protein kinase receptor Ret (RET, Homo sapiens, UniProt P07949, V804M)",binding,0.1 µM,remaining binding,84%,C1=C/COCc2cc(ccc2OCCN2CCCC2)Nc2nccc(n2)-c2cccc(c2)COC/1
